Measurements from PMC7254033 (Saudi Journal of Biological Sciences, 2019).
≈ marks a conversion by molar mass, not a printed value. Marks after values point to notes of the source that are not given here.

Key:
Candida krusei ATCC 6258 = assay: Anti-yeast activity, CLSI M27-A3 microdilution MIC; assay type: cell-based; settings: for Antifungal activity, folds less than fuconazole: strain not given, fits C. krusei of Table 3
In short: (§1)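 Broth microdilution per CLSI M27-A3 in RPMI 1640 with two-fold serial dilutions over ten concentrations, alongside fluconazole reference dilutions. Strains were kept on agar slopes at 4 °C and subcultured for 48 h before each run. Inoculum was standardized at 2.50 × 10^3 cells/mL, with a blank sterility column. Plates were incubated 48 h at 37 °C. MIC was the lowest concentration with no visible turbidity. Tested in triplicate.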

Candida glabrata isolate = assay: Anti-yeast activity, CLSI M27-A3 microdilution MIC; assay type: cell-based; settings: 48 h, 37 °C
In short: as §1

[1] = DPPH radical scavenging activity; settings: 30 mins in the dark, absorbance at 517 nm
In short: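 DPPH was made up at 0.02% in methanol ([…]), stored closed away from light and heat. Serial dilutions of test compound were mixed with the DPPH solution to eight final two-fold concentrations, with ascorbic acid treated identically as positive control. Mixtures stood 30 min in the dark at room temperature. Absorbance at 517 nm was read against blank. % scavenging = (Ao − As)/Ao × 100, and IC50 was deduced from it. Triplicate.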

[2] = test system: Candida albicans NR-29450; assay: Anti-yeast activity, CLSI M27-A3 microdilution MIC; assay type: cell-based; settings: NR29450, 48 h, read-out: Antifungal activity Minimal Inhibitory Concentrations, C. albicans
In short: as §1

[3] = test system: zymosan stimulated human whole blood phagocytes; assay: Oxidative burst assay; assay type: cell-based; settings: read-out: ROS Inhibition (IC50 µg/mL)
In short: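 Diluted human whole blood phagocytes were stimulated with zymosan and intracellular ROS measured by luminol-enhanced chemiluminescence. Test compound was given at three concentrations (1, 10 and 100), with ibuprofen as standard anti-inflammatory drug. IC50 was derived.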

Row | DPPH radical scavenging activity IC50 [1] | MIC [2] [µg/mL] | Structure (SMILES) | further results
1 |  |  | OC(Cn1cncn1)(Cn1cncn1)c1ccc(F)cc1F [Fluconazol, fluconazole, reference compound] | Antifungal activity Minimal Inhibitory Concentrations, C. krusei (Candida krusei ATCC 6258; 48 h, 37 °C): 50 µg/mL; Antifungal activity Minimal Inhibitory Concentrations, C. glabrata (Candida glabrata isolate): 50 µg/mL
2 | 3.343 ± 0.271^a µg/mL |  | O=C1O[C@H]([C@@H](O)CO)C(O)=C1O [Vitamin C, ascorbic acid, reference compound] | 
3 | ˃1000 µg/mL | 500 (≈ 1090 µM) | C=C(C)[C@@H]1CC[C@]2(C(=O)O)CC[C@]3(C)[C@H](CC[C@@H]4[C@@]5(C)CC[C@H](O)C(C)(C)[C@@H]5CC[C@]43C)[C@@H]12 [Compound 8, betulinic acid] | Antifungal activity, folds less than fuconazole (Candida krusei ATCC 6258): 5 folds
4 | ˃1000 µg/mL | 500 (≈ 1090 µM) | CC1(C)CC[C@]2(C(=O)O)CC[C@]3(C)C(=CC[C@@H]4[C@@]5(C)CC[C@H](O)C(C)(C)[C@@H]5CC[C@]43C)[C@@H]2C1 [Compound 5, oleanolic acid] | 
5 | ˃1000 µg/mL | 500 (≈ 1170 µM) | C=C(C)[C@@H]1CC[C@]2(C)CC[C@]3(C)[C@H](CC[C@@H]4[C@@]5(C)CC[C@H](O)C(C)(C)[C@@H]5CC[C@]43C)[C@@H]12 [Compound 7, lupeol] | Antifungal activity, folds less than fuconazole (Candida krusei ATCC 6258): 5 folds
6 |  |  | CC(C)Cc1ccc(C(C)C(=O)O)cc1 (centres unmarked) [Ibuprofen] | IC50 [3]: 11.2 ± 1.9 µg/mL (≈ 54.3 µM)
7 | ˃1000 µg/mL | 500 (≈ 1180 µM) | C=C(C)[C@@H]1CC[C@]2(C)CC[C@]3(C)[C@H](CC[C@@H]4[C@@]5(C)CCC(=O)C(C)(C)[C@@H]5CC[C@]43C)[C@@H]12 [Compound 10, lupenone] | 
